From ChEMBL document CHEMBL1139413, “Discovery of the first potent and orally efficacious agonist of the orphan G-protein coupled receptor 119” (J Med Chem, 2008)
Where “and” joins values, the source holds several entries; their conditions need not be identical. Equal entries are not always repeated. Calls of active or inactive are those of the source. The calls are words filed in the database; no cut-off is given here.

How the values were obtained:
[1] = molecular target: T1, Glucose-dependent insulinotropic receptor (Homo sapiens, UniProt Q8TDV5); test: Agonist activity at […] transfected in Xenopus dermal melanophore assessed as dispersion of melatonin-induced pigmentation; assay type: functional
T1 sequence (Q8TDV5 whole entry): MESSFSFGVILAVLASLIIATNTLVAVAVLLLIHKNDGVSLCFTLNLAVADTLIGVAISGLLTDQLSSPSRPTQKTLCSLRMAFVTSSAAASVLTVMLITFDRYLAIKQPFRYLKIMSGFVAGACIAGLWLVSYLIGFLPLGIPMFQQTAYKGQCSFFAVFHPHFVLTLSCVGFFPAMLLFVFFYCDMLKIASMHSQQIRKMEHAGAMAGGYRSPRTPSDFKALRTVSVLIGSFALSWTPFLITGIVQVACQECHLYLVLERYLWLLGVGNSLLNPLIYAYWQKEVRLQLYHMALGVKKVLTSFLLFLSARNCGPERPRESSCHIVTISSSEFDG
Method in brief: (§1)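 Cultured Xenopus dermal melanophores transiently transfected with GPR119 plasmid, plated in 384-well format. At 48 h post-transfection, pigment aggregated with melatonin (10nM, 1 h), then compounds applied for 1 h. Pigment dispersion read as absorbance (light transmission) to build concentration-response curves; EC50 with log SD, number of determinations given.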

Canis lupus familiaris = species: Canis lupus familiaris; test: Agonist activity at dog GPR119 transfected in Xenopus dermal melanophore assessed as dispersion of melatonin-induced pigmentation; assay type: functional; method in brief: as §1
Macaca fascicularis = species: Macaca fascicularis; test: Agonist activity at cynomolgus monkey GPR119 transfected in Xenopus dermal melanophore assessed as dispersion of melatonin-induced pigmentation; assay type: functional; method in brief: as §1
[2] = molecular target: T2, Glucose-dependent insulinotropic receptor (Mus musculus) (UniProt Q7TQP3); test: Agonist activity at mouse GPR119 transfected in Xenopus dermal melanophore assessed as dispersion of melatonin-induced pigmentation; assay type: functional; method in brief: as §1
T2 sequence (whole entry): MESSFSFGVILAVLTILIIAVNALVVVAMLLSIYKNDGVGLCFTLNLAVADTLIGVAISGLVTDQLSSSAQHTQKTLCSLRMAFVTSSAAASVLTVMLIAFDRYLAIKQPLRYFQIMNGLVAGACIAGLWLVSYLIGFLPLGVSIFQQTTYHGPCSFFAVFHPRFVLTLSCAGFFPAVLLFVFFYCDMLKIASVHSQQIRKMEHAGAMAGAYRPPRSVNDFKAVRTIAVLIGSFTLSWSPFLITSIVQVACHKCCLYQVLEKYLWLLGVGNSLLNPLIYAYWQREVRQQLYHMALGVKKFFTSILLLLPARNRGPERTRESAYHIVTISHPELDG

[3] = molecular target: Voltage-gated inwardly rectifying potassium channel KCNH2 (Homo sapiens, UniProt Q12809); test: Inhibition of hERG upto 10 uM by patch clamp assay; assay type: toxicity
Sequence of Voltage-gated inwardly rectifying potassium channel KCNH2 (Q12809 whole entry): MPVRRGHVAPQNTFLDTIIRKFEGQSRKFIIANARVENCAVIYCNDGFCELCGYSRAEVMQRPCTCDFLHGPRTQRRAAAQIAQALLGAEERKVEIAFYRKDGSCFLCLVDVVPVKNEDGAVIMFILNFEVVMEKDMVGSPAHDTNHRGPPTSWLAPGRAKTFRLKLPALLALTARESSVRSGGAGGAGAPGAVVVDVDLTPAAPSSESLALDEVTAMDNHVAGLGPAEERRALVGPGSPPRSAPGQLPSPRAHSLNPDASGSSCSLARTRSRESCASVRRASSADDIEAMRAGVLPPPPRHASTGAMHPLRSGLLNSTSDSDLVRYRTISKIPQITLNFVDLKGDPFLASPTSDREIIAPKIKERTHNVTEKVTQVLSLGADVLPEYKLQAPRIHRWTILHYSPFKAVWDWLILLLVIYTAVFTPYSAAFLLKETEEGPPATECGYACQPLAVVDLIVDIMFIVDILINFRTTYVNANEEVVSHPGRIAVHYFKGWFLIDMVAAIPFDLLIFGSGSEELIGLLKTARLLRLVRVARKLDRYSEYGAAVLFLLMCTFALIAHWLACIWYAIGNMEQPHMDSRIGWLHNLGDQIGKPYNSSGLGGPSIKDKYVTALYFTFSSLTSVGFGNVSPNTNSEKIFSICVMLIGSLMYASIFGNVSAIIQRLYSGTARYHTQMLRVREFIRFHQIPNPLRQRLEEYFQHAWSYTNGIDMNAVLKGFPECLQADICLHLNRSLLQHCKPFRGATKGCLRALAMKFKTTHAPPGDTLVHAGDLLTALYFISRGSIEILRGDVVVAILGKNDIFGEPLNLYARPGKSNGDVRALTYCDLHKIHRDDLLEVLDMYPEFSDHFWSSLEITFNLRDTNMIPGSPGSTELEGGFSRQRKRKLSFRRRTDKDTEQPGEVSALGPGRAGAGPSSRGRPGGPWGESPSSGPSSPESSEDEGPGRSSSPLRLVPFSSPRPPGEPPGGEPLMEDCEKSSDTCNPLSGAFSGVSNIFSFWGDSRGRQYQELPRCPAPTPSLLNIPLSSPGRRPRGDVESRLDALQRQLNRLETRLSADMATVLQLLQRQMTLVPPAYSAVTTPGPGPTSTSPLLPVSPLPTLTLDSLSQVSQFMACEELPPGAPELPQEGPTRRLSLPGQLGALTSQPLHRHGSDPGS
Method in brief: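 hERG channel current measured by patch clamp, compound tested up to 10 µM.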

[4] = Oral bioavailability in Sprague-Dawley rat at 10 mg/kg; assay type: ADME, organism-based; settings: in vivo
Method in brief: (§2)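 Rat oral PK: single 10 mg/kg po dose; plasma tmax, Cmax, AUC, terminal t1/2 determined, with oral bioavailability (%F) also reported.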

[5] = Inhibition of cytochrome
[6] = Tmax in Sprague-Dawley rat at 10 mg/kg, po; assay type: ADME, organism-based; parameters: dose 10 mg/kg, route oral; settings: in vivo; method in brief: as §2
[7] = Tmax in C57BL/6J mouse at 10 mg/kg, po; assay type: ADME, organism-based; parameters: dose 10 mg/kg, route oral; settings: in vivo
Method in brief: (§3)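 Mouse oral PK: C57/bl6J mice given a single 10 mg/kg po dose; plasma exposure profile used to derive tmax, Cmax, AUC (area under exposure curve) and terminal t1/2. No iv arm run in mouse.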

[8] = Cmax in Sprague-Dawley rat at 10 mg/kg, po; assay type: ADME, organism-based; parameters: dose 10 mg/kg, route oral; settings: in vivo; method in brief: as §2
[9] = AUC in C57BL/6J mouse at 10 mg/kg, po; assay type: ADME, organism-based; parameters: dose 10 mg/kg, route oral; settings: plasma; method in brief: as §3
[10] = Cmax in C57BL/6J mouse at 10 mg/kg, po; assay type: ADME, organism-based; parameters: dose 10 mg/kg, route oral; settings: in vivo; method in brief: as §3
[11] = Half life in Sprague-Dawley rat at 10 mg/kg, po; assay type: ADME, organism-based; parameters: dose 10 mg/kg, route oral; settings: in vivo; method in brief: as §2
[12] = Agonist activity at GPR119 in hamster HIT-T15 cells stimulation of assessed as cAMP production; assay type: functional, cell-based; settings: Cricetinae
[13] = Half life in C57BL/6J mouse at 10 mg/kg, po; assay type: ADME, organism-based; parameters: dose 10 mg/kg, route oral; settings: in vivo; method in brief: as §3
[14] = AUC in Sprague-Dawley rat at 10 mg/kg, po; assay type: ADME, organism-based; parameters: dose 10 mg/kg, route oral; settings: plasma; method in brief: as §2
Mus musculus [15] = test: Increase in glucose dependent insulin release in GPR119 deficient C57BL/6J mouse at 20 mg/kg, po by oral glucose tolerance test; assay type: functional, organism-based; parameters: dose 20 mg/kg
Mus musculus [16] = species: Mus musculus; test: Increase in glucose dependent insulin release in diabetic KK/ay mouse by oral glucose tolerance test; assay type: functional, organism-based
Rattus norvegicus = test: Effect on glucose excursion in Sprague-Dawley rat at 30 mg/kg, po by oral glucose tolerance test; assay type: functional, organism-based; parameters: dose 30 mg/kg
Mus musculus [17] = test: Increase in glucose dependent insulin release in wild type C57BL/6J mouse at 20 mg/kg, po by oral glucose tolerance test; assay type: functional, organism-based; parameters: dose 20 mg/kg
[18] = molecular target: T3, Glucose-dependent insulinotropic receptor (Rattus norvegicus) (UniProt Q7TQN8); test: Agonist activity at rat GPR119 transfected in Xenopus dermal melanophore assessed as dispersion of melatonin-induced pigmentation; assay type: functional; method in brief: as §1
T3 sequence (whole entry): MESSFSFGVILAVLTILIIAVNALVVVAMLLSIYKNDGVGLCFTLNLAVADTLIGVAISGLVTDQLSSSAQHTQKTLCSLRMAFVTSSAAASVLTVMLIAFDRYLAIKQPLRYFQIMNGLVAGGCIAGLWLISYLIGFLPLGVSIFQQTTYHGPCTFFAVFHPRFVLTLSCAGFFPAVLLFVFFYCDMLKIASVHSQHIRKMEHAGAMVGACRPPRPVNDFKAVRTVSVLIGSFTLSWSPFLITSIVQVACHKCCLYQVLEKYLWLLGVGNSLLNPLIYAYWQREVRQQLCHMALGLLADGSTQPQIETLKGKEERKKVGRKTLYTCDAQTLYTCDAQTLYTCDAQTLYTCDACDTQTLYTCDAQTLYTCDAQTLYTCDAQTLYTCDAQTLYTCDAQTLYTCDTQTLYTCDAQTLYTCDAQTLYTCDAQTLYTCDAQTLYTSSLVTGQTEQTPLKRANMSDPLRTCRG

[19] = molecular target: T1, Glucose-dependent insulinotropic receptor; test: Agonist activity at GPR119 expressed in HEK293 cells assessed as cAMP level by flash plate assay; assay type: functional, cell-based
Method in brief: (§4)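 HEK293 cells transiently transfected with GPR119; crude plasma membranes prepared 48 h post-transfection. Membrane adenylyl cyclase read by FlashPlate cAMP kit: 15 µg membrane protein, 60 min at room temperature in 20 mM HEPES pH 7.4 with 10 µM GTP, 0.1 mM ATP, 500 µM IBMX, 10 mM phosphocreatine, creatine phosphokinase. cAMP from on-plate standard curve; usually n = 1 or 2.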

[20] = molecular target: T1, Glucose-dependent insulinotropic receptor; test: Inverse agonist activity at GPR119 expressed in HEK293 cells assessed as cAMP level by flash plate assay; assay type: functional, cell-based; method in brief: as §4

CCSc1ccc(Nc2ncnc(N3CCC(c4nc(C(C)C)no4)CC3)c2[N+](=O)[O-])cc1
EC50 [1]: 110 nM

CCS(=O)(=O)c1ccc(Nc2ncnc(N3CCC(c4nc(C(C)C)[n-][o+]4)CC3)c2[N+](=O)[O-])c(F)c1
EC50 [1]: 7 nM

CC(C)c1noc(C2CCN(c3ncnc(Nc4ccc(S(C)(=O)=O)cc4F)c3[N+](=O)[O-])CC2)n1
Activity (Canis lupus familiaris): 1.6 nM | Activity (Macaca fascicularis): 0.4 nM | Activity [2]: 12 nM | Activity [3]: Not Active | EC50 [1]: 0.68 nM | bioavailability [4]: 12% | Activity [5]: inactive | Tmax [6]: 1 h | Tmax [7]: 30 min | Cmax [8]: 126 ng/mL and 250 nM | AUC [9]: 19800 ng·h/mL | Cmax [10]: 4980 ng/mL | half-life [11]: 66 min | EC50 [12]: 4.7 nM | half-life [13]: 204 min | AUC [14]: 263 ng·h/mL | Activity (Mus musculus [15]): inactive | Activity (Mus musculus [16]): Active | Activity (Rattus norvegicus): inactive | Activity (Mus musculus [17]): Active | Activity [18]: 14 nM

CS(=O)(=O)c1ccc(Nc2ncnc(N3CCC(c4nc(C5CC5)no4)CC3)c2[N+](=O)[O-])cc1
EC50 [1]: 25 nM

CC(C)(C)c1noc(C2CCN(c3ncnc(Nc4ccc(S(C)(=O)=O)cc4)c3[N+](=O)[O-])CC2)n1
EC50 [1]: 1.5 nM

CCc1noc(C2CCN(c3ncnc(Nc4ccc(S(C)(=O)=O)cc4)c3[N+](=O)[O-])CC2)n1
EC50 [1]: 10 nM

CCOC(=O)C1CCN(c2ncnc(Oc3ccc(S(C)(=O)=O)cc3)c2[N+](=O)[O-])CC1
EC50 [19]: 1900 nM

CS(=O)(=O)c1ccc(Nc2ncnc(N3CCC(c4nc(CC5CC5)no4)CC3)c2[N+](=O)[O-])cc1
EC50 [1]: 160 nM

CCOC(=O)C1CCN(c2ncnc(Oc3ccc(S(N)(=O)=O)cc3)c2[N+](=O)[O-])CC1
EC50 [19]: 3000 nM

CC(C)c1nc(C2CCN(c3ncnc(Nc4ccc(S(=O)(=O)C(C)C)cc4F)c3[N+](=O)[O-])CC2)[o+][n-]1
EC50 [1]: 7.9 nM

CCOC(=O)C1CCN(c2ncnc(Oc3ccc(Br)cc3)c2[N+](=O)[O-])CC1
IC50 [20]: 50 nM

CS(=O)(=O)c1ccc(Nc2ncnc(N3CCC(c4nc(-c5cccc(C(F)(F)F)c5)no4)CC3)c2[N+](=O)[O-])cc1
EC50 [1]: 24 nM

CC(C)c1noc(C2CCN(c3ncnc(Nc4ccc(S(C)(=O)=O)c(F)c4)c3[N+](=O)[O-])CC2)n1
EC50 [1]: 3.4 nM

CCS(=O)(=O)c1ccc(Nc2ncnc(N3CCC(c4nc(C(C)C)no4)CC3)c2[N+](=O)[O-])cc1
EC50 [1]: 17 nM

CCOC(=O)C1CCN(c2ncnc(Oc3ccc(OCCOC)cc3)c2[N+](=O)[O-])CC1
IC50 [20]: 500 nM

CCCS(=O)(=O)c1ccc(Nc2ncnc(N3CCC(c4nc(C(C)C)no4)CC3)c2[N+](=O)[O-])cc1
EC50 [1]: 4.7 nM

CCOC(=O)C1CCN(c2ncnc(Oc3ccc(-n4cncn4)cc3)c2[N+](=O)[O-])CC1
EC50 [19]: 2500 nM

CCOC(=O)C1CCN(c2ncnc(Oc3cc(C(F)(F)F)nn3C)c2[N+](=O)[O-])CC1
IC50 [20]: 84 nM

CC(C)c1noc(C2CCN(c3ncnc(Nc4ccc(S(C)(=O)=O)cc4)c3[N+](=O)[O-])CC2)n1
EC50 [1]: 5.8 nM

CCCc1noc(C2CCN(c3ncnc(Nc4ccc(S(C)(=O)=O)cc4)c3[N+](=O)[O-])CC2)n1
EC50 [1]: 430 nM

Cc1noc(C2CCN(c3ncnc(Nc4ccc(S(C)(=O)=O)cc4)c3[N+](=O)[O-])CC2)n1
EC50 [1]: 260 nM

CCOC(=O)C1CCN(c2ncnc(Nc3ccc(-n4cncn4)cc3)c2[N+](=O)[O-])CC1
EC50 [19]: 400 nM

CCOC(=O)C1CCN(c2ncnc(Oc3ccc(C(=O)CC(=O)OC)cc3)c2[N+](=O)[O-])CC1
EC50 [19]: 1000 nM

CC(C)c1noc(C2CCN(c3ncnc(Nc4ccc(S(=O)(=O)C(C)C)cc4)c3[N+](=O)[O-])CC2)n1
EC50 [1]: 7.8 nM

CCOC(=O)C1CCN(c2ncnc(Oc3ccc(CCC(C)=O)cc3)c2[N+](=O)[O-])CC1
EC50 [19]: 1700 nM

CS(=O)(=O)c1ccc(Nc2ncnc(N3CCC(c4nc(-c5cccnc5)[n-][o+]4)CC3)c2[N+](=O)[O-])cc1
EC50 [1]: 660 nM

CC[S+]([O-])c1ccc(Nc2ncnc(N3CCC(c4nc(C(C)C)no4)CC3)c2[N+](=O)[O-])cc1 (stereo not drawn)
EC50 [1]: 17.1 nM

CCOC(=O)C1CCN(c2ncnc(Nc3ccc(S(C)(=O)=O)cc3)c2[N+](=O)[O-])CC1
EC50 [19]: 1200 nM
